According to ChEMBL document CHEMBL1143291, “Synthesis and structure-activity relationships of novel, substituted 5,6-dihydrodibenzo[a,g]quinolizinium P2X7 antagonists” (Bioorg Med Chem Lett, 2009):
The source made the active and inactive calls. The rule behind the calls is not given here.

Legend:
P2X purinoceptor 7 = target: T1, P2X purinoceptor 7 (Homo sapiens, UniProt Q99572); assay: Antagonist activity at human P2X7 receptor expressed in HEK293 cells assessed as inhibition of BzATP-induced fluorescent ethidium accumulation; type: functional, cell-based
T1 sequence (Q99572 whole entry): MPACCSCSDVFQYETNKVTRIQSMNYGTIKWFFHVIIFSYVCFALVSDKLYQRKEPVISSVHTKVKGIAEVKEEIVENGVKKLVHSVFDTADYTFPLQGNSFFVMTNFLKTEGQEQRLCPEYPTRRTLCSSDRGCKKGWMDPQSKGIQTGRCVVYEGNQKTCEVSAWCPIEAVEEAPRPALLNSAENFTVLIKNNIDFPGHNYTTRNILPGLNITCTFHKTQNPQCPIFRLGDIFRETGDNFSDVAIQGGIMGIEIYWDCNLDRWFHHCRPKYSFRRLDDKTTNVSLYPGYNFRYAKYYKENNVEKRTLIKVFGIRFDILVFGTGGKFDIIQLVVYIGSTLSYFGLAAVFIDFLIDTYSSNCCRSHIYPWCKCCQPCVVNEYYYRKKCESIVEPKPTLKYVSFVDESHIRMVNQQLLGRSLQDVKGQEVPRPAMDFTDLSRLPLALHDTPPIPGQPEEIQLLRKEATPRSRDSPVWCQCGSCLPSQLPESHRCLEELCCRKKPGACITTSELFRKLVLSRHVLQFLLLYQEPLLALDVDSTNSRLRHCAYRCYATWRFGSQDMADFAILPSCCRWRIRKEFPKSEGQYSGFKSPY
Outline: (§1)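 Adherent HEK293 cells stably transfected with human P2X7 cDNA were preincubated 30 min with compound. They were then resuspended at 2.5 × 10^6 cells/ml in 20 mM HEPES pH 7.4 with 140 mM KCl, 5 mM glucose, 1 mM EDTA and 0.1 mM ethidium bromide. BzATP was added to 1 mM for 120 min at 37 °C. Ethidium uptake was read by fluorescence (ex 530/20, em 590/20 nm).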

THP-1 [1] = assay: Inhibition of Bz-ATP-induced IL1-beta release in LPS/IFN-gamma-differentiated human THP1 cells at 1 uM by ELISA; type: functional
Outline: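 THP-1 cells were differentiated for 3 h with 25 ng/ml LPS plus 10 ng/ml IFNγ. They were preincubated 30 min with 1 µM compound, then stimulated with 1 mM BzATP for 30 min. Supernatants were collected by centrifugation (1000 rpm, 5 min) and mature human IL-1β was measured by ELISA. Results are mean ± SD percent inhibition, n = 3.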

THP-1 [2] = assay: Inhibition of Bz-ATP-induced IL1-beta release in LPS/IFN-gamma-differentiated human THP1 cells by ELISA; type: functional, cell-based
Outline: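 Full concentration–response curves used THP-1 cells differentiated for 3 h with 25 ng/ml LPS and 10 ng/ml IFNγ. Cells were preincubated 30 min with compound, then stimulated 30 min with 1 mM BzATP. Mature IL-1β in the centrifuged supernatant was quantified by ELISA.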

[3] = target: T2, P2X purinoceptor 7 (Homo sapiens) (UniProt Q99572); assay: Antagonist activity at human P2X7 receptor expressed in HEK293 cells assessed as inhibition of BzATP-induced fluorescent ethidium accumulation at 8 uM; type: functional, cell-based; outline: as §1
T2 sequence (whole entry): T1 sequence (Q99572 whole entry)

## CCc1c2[n+](cc3c(OCc4ccccc4C(F)(F)F)c(OC)ccc13)CCc1cc(OC)c(OC)cc1-2
P2X purinoceptor 7
  IC50: 2560 nM
THP-1 [1]
  inhibition at 1 µM: 13%

## COc1ccc2c(c[n+](C)c3c4cc5c(cc4ccc23)OCO5)c1OC
THP-1 [1]
  Activity: inactive

## CCc1c2[n+](cc3c(OCc4ccc(OCc5ccccc5)cc4)c(OC)ccc13)CCc1cc(OC)c(OC)cc1-2
P2X purinoceptor 7
  IC50: 2810 nM
THP-1 [1]
  Activity: inactive

## CCCC(I)c1c2[n+](cc3c(OC)c(OC)ccc13)CCc1cc3c(cc1-2)OCO3 (centres undefined)
P2X purinoceptor 7
  IC50: 420 nM
THP-1 [1]
  inhibition at 1 µM: 54%

## C=CCc1c2[n+](cc3c(OC)c(OC)ccc13)CCc1cc3c(cc1-2)OCO3
P2X purinoceptor 7
  IC50: 440 nM
THP-1 [1]
  inhibition at 1 µM: 71%

## CCc1c2[n+](cc3c(OCc4ccc(Cl)nc4)c(OC)ccc13)CCc1cc(OC)c(OC)cc1-2
P2X purinoceptor 7
  IC50: 4410 nM
THP-1 [1]
  inhibition at 1 µM: 33%

## CCc1c2[n+](cc3c(OCc4cc([N+](=O)[O-])ccc4OC)c(OC)ccc13)CCc1cc(OC)c(OC)cc1-2
P2X purinoceptor 7
  IC50: 420 nM
THP-1 [1]
  inhibition at 1 µM: 42%

## CCc1c2[n+](cc3c(OCc4cccc([N+](=O)[O-])c4C)c(OC)ccc13)CCc1cc(OC)c(OC)cc1-2
P2X purinoceptor 7
  IC50: 5400 nM

## CCc1c2[n+](cc3c(OCc4ccc(C(C)(C)C)cc4)c(OC)ccc13)CCc1cc(OC)c(OC)cc1-2
P2X purinoceptor 7
  IC50: 1260 nM
THP-1 [1]
  inhibition at 1 µM: 33%

## CCc1c2[n+](cc3c(OCc4cc(C)ccc4[N+](=O)[O-])c(OC)ccc13)CCc1cc(OC)c(OC)cc1-2
P2X purinoceptor 7
  IC50: 730 nM
THP-1 [1]
  inhibition at 1 µM: 40%

## CN([C@@H](Cc1ccc(OS(=O)(=O)c2cccc3cnccc23)cc1)C(=O)N1CCN(c2ccccc2)CC1)S(=O)(=O)c1cccc2cnccc12
P2X purinoceptor 7
  IC50: 340 nM
THP-1 [1]
  inhibition at 1 µM: 79%
THP-1 [2]
  IC50: 81 nM

## COc1cc2c(cc1OC)-c1c(CC3CCCCC3)c3ccc(OC)c(OC)c3c[n+]1CC2
P2X purinoceptor 7
  IC50: 1120 nM
THP-1 [1]
  inhibition at 1 µM: 17%

## COc1cc2c(cc1OC)-c1cc3ccc(OC)c(OC)c3c[n+]1CC2
[3]
  Activity: inactive

## CCc1c2[n+](cc3c(OCc4ccc(-c5ccccc5)cc4)c(OC)ccc13)CCc1cc(OC)c(OC)cc1-2
P2X purinoceptor 7
  IC50: 3220 nM
THP-1 [1]
  Activity: inactive

## COc1cc(Cc2c3[n+](cc4c(OC)c(OC)ccc24)CCc2cc4c(cc2-3)OCO4)cc(OC)c1
P2X purinoceptor 7
  IC50: 260 nM
THP-1 [1]
  inhibition at 1 µM: 39%

## CCc1c2[n+](cc3c(OCc4ccc(Br)cc4)c(OC)ccc13)CCc1cc(OC)c(OC)cc1-2
P2X purinoceptor 7
  IC50: 2600 nM
THP-1 [1]
  inhibition at 1 µM: 5%

## COc1ccc2c(Cc3c(F)cccc3Cl)c3[n+](cc2c1OC)CCc1cc2c(cc1-3)OCO2
P2X purinoceptor 7
  IC50: 400 nM
THP-1 [1]
  inhibition at 1 µM: 50%

## CCc1c2[n+](cc3c(OCc4cc(OC)c(OC)cc4[N+](=O)[O-])c(OC)ccc13)CCc1cc(OC)c(OC)cc1-2
P2X purinoceptor 7
  IC50: 170 nM
THP-1 [1]
  inhibition at 1 µM: 83%
THP-1 [2]
  IC50: 175 nM

## CC[C@@H]1c2ccc(OC)c(OC)c2CN2CCc3cc4c(cc3[C@H]12)OCO4 (racemic)
P2X purinoceptor 7
  IC50: 560 nM
THP-1 [1]
  inhibition at 1 µM: 34%

## CCc1c2[n+](cc3c(OC)c(OC)ccc13)CCc1cc3c(cc1-2)OCO3
P2X purinoceptor 7
  IC50: 350 nM
THP-1 [1]
  inhibition at 1 µM: 73%

## CCc1c2[n+](cc3c(OCc4cccc(Cl)c4)c(OC)ccc13)CCc1cc(OC)c(OC)cc1-2
P2X purinoceptor 7
  IC50: 2660 nM
THP-1 [1]
  inhibition at 1 µM: 7%

## CCc1c2[n+](cc3c(OCc4ccccc4C)c(OC)ccc13)CCc1cc(OC)c(OC)cc1-2
P2X purinoceptor 7
  IC50: 5020 nM
THP-1 [1]
  Activity: inactive

## COc1ccc2cc3[n+](cc2c1OC)CCc1cc2c(cc1-3)OCO2
[3]
  inhibition: 7.03%

## CCc1c2[n+](cc3c(OCc4cc(C)ccc4C)c(OC)ccc13)CCc1cc(OC)c(OC)cc1-2
P2X purinoceptor 7
  IC50: 1530 nM
THP-1 [1]
  inhibition at 1 µM: 8%

## CCc1c2[n+](cc3c(OCc4ccc(F)cc4C(F)(F)F)c(OC)ccc13)CCc1cc(OC)c(OC)cc1-2
P2X purinoceptor 7
  IC50: 820 nM
THP-1 [1]
  inhibition at 1 µM: 13%

## CCCc1c2[n+](cc3c(OC)c(OC)ccc13)CCc1cc(OC)c(OC)cc1-2
P2X purinoceptor 7
  IC50: 500 nM
